Compounds with a hit are over-represented: about 2.5% of the library has one in this group of screens.
PglD inh – PglD (C. jejuni) enzyme inhibition; purified PglD enzyme, DTNB colorimetric CoA detection; inhibition, % at 12.5 µM; hit rate 0.098% among 360,000; AID 602405; in the data active = inhibition above about 16%, passing the limit was not always enough; inconclusive = no clear call, values can overlap the other calls
ERAP1 HTS inh – ERAP1 (human) enzyme inhibition; recombinant ERAP1, Leu-AMC fluorescence, 60 min; inhibition, % at 10.7 µM; hit rate 0.15% among 340,000; AID 652197;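 active = mean replicate inhibition of at least 30%, or all replicates individually reaching that 30% level; inactive = mean below 30% and not every replicate reaching it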
Target sequence (Q9NZ08 whole entry, looked up): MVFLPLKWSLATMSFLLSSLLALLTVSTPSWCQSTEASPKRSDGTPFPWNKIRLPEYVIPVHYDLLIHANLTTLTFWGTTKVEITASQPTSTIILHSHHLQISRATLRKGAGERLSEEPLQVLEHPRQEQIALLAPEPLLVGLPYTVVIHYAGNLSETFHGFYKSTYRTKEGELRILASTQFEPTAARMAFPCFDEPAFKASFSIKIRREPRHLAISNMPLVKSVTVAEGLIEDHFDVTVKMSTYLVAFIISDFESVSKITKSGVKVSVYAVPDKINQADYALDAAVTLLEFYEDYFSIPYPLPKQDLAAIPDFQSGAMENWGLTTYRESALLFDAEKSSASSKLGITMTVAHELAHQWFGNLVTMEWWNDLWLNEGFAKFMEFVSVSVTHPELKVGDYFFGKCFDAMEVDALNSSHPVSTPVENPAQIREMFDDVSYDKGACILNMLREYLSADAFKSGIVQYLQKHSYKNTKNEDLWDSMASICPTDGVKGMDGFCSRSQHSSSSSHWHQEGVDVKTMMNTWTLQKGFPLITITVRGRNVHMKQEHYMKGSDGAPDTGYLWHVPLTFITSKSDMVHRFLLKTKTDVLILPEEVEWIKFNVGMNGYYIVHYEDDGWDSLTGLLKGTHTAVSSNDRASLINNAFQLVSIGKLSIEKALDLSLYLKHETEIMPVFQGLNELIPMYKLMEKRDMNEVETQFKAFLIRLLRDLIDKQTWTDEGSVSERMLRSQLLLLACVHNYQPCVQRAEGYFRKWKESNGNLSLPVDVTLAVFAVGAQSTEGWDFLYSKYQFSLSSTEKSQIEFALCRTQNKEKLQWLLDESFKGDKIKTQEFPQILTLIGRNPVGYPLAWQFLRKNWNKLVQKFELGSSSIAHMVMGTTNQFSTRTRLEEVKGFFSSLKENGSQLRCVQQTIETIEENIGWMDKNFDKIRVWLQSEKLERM
DENV2 CPE – inhibitors of DENV2 cytopathic effect; DENV2-infected cells, cytopathic effect rescue, plate reader; CPE inhibition, % at 9.99 µM; hit rate 1.7% among 350,000; AID 651640; in the data active = CPE inhibition above about 20%, passing the limit was not always enough; inconclusive = no clear call, values can overlap the other calls; tested in BHK-21 cells
SIRT5 inh – sirtuin-5 (human) deacylase inhibition; AID 652115; Purified SirT5, succinyl-peptide AMC, trypsin-coupled fluorescence; Q9NXA8; inhibition, % at 15 µM; hit rate 1.1% among 330,000; in the data active = inhibition above about 15%; inconclusive = no clear call, values can overlap the other calls
E-sel inducer – E-selectin induction on HUVECs; P16581; HUVEC E-selectin immunofluorescence imaging; normalized: neutral wells 0, TNF-alpha wells 100; activation, % at 7.58 µM; hit rate 0.37% among 260,000; AID 686992;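 active = mean E-selectin-positive cell signal at least 10% of the positive control, reached in at least 60% of replicates, without over 20% cell loss; inconclusive = no rule given, readout overlaps actives, possibly toxicity-flagged; inactive = the rest, including those meeting only one limit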
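Read-out basis: % PE-positive cells; Test system: HUVEC primary endothelial cells; Technique: immunofluorescence imaging; Dosing: single-point compound dose.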
Hits are given with their value.

C=CCn1c(O)c(C(C)=NCCN2CCN(C(=S)NC)CC2)c(=O)[nH]c1=O was read as PglD inh inactive, ERAP1 HTS inh inactive, DENV2 CPE inconclusive, SIRT5 inh inactive and E-sel inducer inactive.
Screening CC(=O)OC(C)(C)/C=C/C(=O)C(C)(O)C1[C@H](O)C[C@@]2(C)C3CC=C4C(CC[C@@H](O)C4(C)C)[C@]3(CO)C(=O)C[C@]12C (some centres not stated) returned PglD inh inactive, ERAP1 HTS inh inactive, DENV2 CPE inactive, SIRT5 inh inactive and E-sel inducer inactive.
Screening C[C@]12CCC3C(CC[C@H]4C[C@@H](O)CC[C@]34C)C1C[C@@H](Br)[C@@H]2O (some centres not stated) returned ERAP1 HTS inh inactive, DENV2 CPE inactive, SIRT5 inh 23 and E-sel inducer inactive.
`CN(C)c1ccc(/C=C/C=C/c2sc3ccccc3[n+]2C)cc1` gave PglD inh inactive, ERAP1 HTS inh inactive, DENV2 CPE inactive, SIRT5 inh inactive and E-sel inducer 70.
Screening CCOC(=O)c1cccc(C2=C(CNC(C)=O)[C@H]3CC[C@@H](C2)N3Cc2ccccc2)c1 returned PglD inh inactive, ERAP1 HTS inh inactive, DENV2 CPE 32, SIRT5 inh inactive and E-sel inducer inactive.
Screening CCC(c1ccc(C)cc1)N1C(=O)C2C3CCC(O3)C2C1=O (configuration not stated) returned PglD inh inactive, ERAP1 HTS inh inactive, DENV2 CPE 25, SIRT5 inh inactive and E-sel inducer inactive.
Screening O=C1NC(=S)NC(=O)C1=Cc1cccn1-c1ccc(O)cc1 returned ERAP1 HTS inh inactive, DENV2 CPE inactive and SIRT5 inh 53.
For CCN(CC)c1ccccc1 the results were PglD inh inactive, ERAP1 HTS inh inactive and DENV2 CPE 129.
Screening CCN(CC)c1ccc(/C=C/[N+](=O)[O-])cc1 returned PglD inh inactive, ERAP1 HTS inh inactive, DENV2 CPE inactive, SIRT5 inh inactive and E-sel inducer inactive.
CN(C)c1ccc(/C=C/c2cc[n+](C)c3ccccc23)cc1 was read as ERAP1 HTS inh inactive, DENV2 CPE inactive, SIRT5 inh inactive and E-sel inducer 110.
For Nc1ccc(C2(c3ccc(N)cc3)CCCCC2)cc1 the results were ERAP1 HTS inh inactive, DENV2 CPE inactive and SIRT5 inh inactive.
`COC(=O)C1C(OC(=O)c2ccccc2)CC2CCC1[N+]2(C)C` (configuration not stated) gave ERAP1 HTS inh 51 and DENV2 CPE inactive.
Fc1ccccc1CNCCc1c[nH]c2ccccc12 was read as PglD inh inactive, ERAP1 HTS inh inactive, DENV2 CPE 32, SIRT5 inh inactive and E-sel inducer inactive.
`Nc1ccc(CC2=NCCN2)cc1` gave ERAP1 HTS inh inactive, DENV2 CPE 38, SIRT5 inh inactive and E-sel inducer inactive.
`CC12Cc3cn[nH]c3C=C1CCC1C2CCC2(C)C1CCC2(C)O` (configuration not stated) gave PglD inh inactive, ERAP1 HTS inh inactive, DENV2 CPE inactive, SIRT5 inh 35 and E-sel inducer inactive.
`COc1ccc(SCC2CN(C)CCC2c2ccc(F)cc2)cc1` (configuration not stated) gave ERAP1 HTS inh inactive, DENV2 CPE 25, SIRT5 inh inactive and E-sel inducer inactive.
Screening CC12CCC(=O)C=C1CCC1C2CCC2(C)C1CCC2(O)CC#N (configuration not stated) returned PglD inh inactive, ERAP1 HTS inh inactive and DENV2 CPE inactive.
For CC1c2ccccc2-n2nncc2CN1CC1CCCCC1 (configuration not stated) the results were PglD inh inactive, ERAP1 HTS inh inactive, DENV2 CPE inactive, SIRT5 inh inactive and E-sel inducer inactive.
For CC(C)N1CCN(c2ccc(O)cc2)CC1 the results were PglD inh inactive, ERAP1 HTS inh inactive, DENV2 CPE inactive, SIRT5 inh inactive and E-sel inducer inactive.
`NCCc1c[nH]c2ccccc12` gave PglD inh inactive, ERAP1 HTS inh inactive and DENV2 CPE 63.
Screening C=C(Cl)CSC(=S)N(CC)CC returned PglD inh inactive, ERAP1 HTS inh inactive and DENV2 CPE 32.
COC(=O)[C@@H]1[C@@H](CO)[C@@H]2Cn3c(ccc(C4=CCCCC4)c3=O)[C@H]1N2Cc1ccccc1OC was read as ERAP1 HTS inh inactive, DENV2 CPE 24, SIRT5 inh inactive and E-sel inducer inactive.
For COC(=O)[C@@H]1[C@@H](CO)[C@@H]2Cn3c(ccc(C4=CCCCC4)c3=O)[C@H]1N2CCc1ccccc1 the results were PglD inh inactive, ERAP1 HTS inh inactive, DENV2 CPE inactive, SIRT5 inh inactive and E-sel inducer inactive.
`CC[n+]1c(/C=C/C=C/c2ccc(N(C)C)cc2)sc2ccccc21` gave PglD inh inactive, ERAP1 HTS inh inactive, DENV2 CPE inactive and SIRT5 inh inactive.
`CCN1C[C@]2(CO)CC[C@H](OC)[C@@]34C5C[C@H]6[C@H](OC)C5[C@](O)(C[C@H]6OC)[C@@](O)(C(OC)C23)[C@@H]14` (some centres not stated) gave PglD inh inactive.
Screening O=c1ccc2cc(O[C@@H]3O[C@H](CO)[C@@H](O)[C@H](O)[C@H]3O)c(O)cc2o1 returned PglD inh inactive, ERAP1 HTS inh 154, DENV2 CPE inactive, SIRT5 inh inactive and E-sel inducer inactive.
CN1C(=O)/C(=C/c2cccn2-c2ccc3ccccc3c2)C(=O)NC1=S was read as PglD inh inactive.
COc1cccc(C2(O)CCN(Cc3ccncc3)CC2)c1 was read as ERAP1 HTS inh inactive and SIRT5 inh inactive.
`C/C=C1\NC(=O)[C@H](C)NC(=O)[C@@H](NC(=O)[C@H](Cc2ccc(O)cc2)NC(=O)[C@@H](NC(=O)/C(C)=C/C)C(C)C)[C@@H](C)OC(=O)[C@H](CCCc2ccc(O)cc2)NC(=O)[C@@H](CCC(=O)O)NC1=O` gave PglD inh inactive, ERAP1 HTS inh inactive, DENV2 CPE inactive, SIRT5 inh 22 and E-sel inducer inactive.
For COC(=O)[C@H]1[C@H](CO)[C@H]2Cn3c(ccc(C4=CCCCC4)c3=O)[C@@H]1N2C(=O)Cc1ccccn1 the results were PglD inh inactive, ERAP1 HTS inh inactive, DENV2 CPE inactive, SIRT5 inh inactive and E-sel inducer inactive.
For OC1CN2CCCC(O)C2C1O (configuration not stated) the results were ERAP1 HTS inh inactive, DENV2 CPE 55 and SIRT5 inh inactive.
`CCCN(CCC)CCc1c[nH]c2ccccc12` gave ERAP1 HTS inh inactive and DENV2 CPE inactive.
Screening Nc1c(C(=O)OC2CCCCC2)c2nc3ccccc3nc2n1CC1CCCO1 (configuration not stated) returned PglD inh inactive.
C=CCCC1(C(C)C)C(=O)NC(=S)NC1=O was read as ERAP1 HTS inh inactive, DENV2 CPE inactive, SIRT5 inh inactive and E-sel inducer inactive.
`COC(=O)[C@@H]1[C@@H](CO)[C@@H]2Cn3c(ccc(C4=CCCC4)c3=O)[C@H]1N2Cc1ccccn1` gave PglD inh inactive, ERAP1 HTS inh inactive, DENV2 CPE 118, SIRT5 inh inactive and E-sel inducer inactive.
